Source: ChEMBL document CHEMBL1141245, “Discovery of novel 1-arylmethyl pyrrolidin-2-yl ethanol amines as calcium-sensing receptor antagonists” (Bioorg Med Chem Lett, 2005)

What was measured:
[1] = biological target: T1, Extracellular calcium-sensing receptor (Homo sapiens, UniProt P41180); test: Inhibition of intracellular calcium release in human TT cells containing calcium-sensing receptor by FLIPR; assay type: functional, cell-based
T1 sequence (P41180 whole entry): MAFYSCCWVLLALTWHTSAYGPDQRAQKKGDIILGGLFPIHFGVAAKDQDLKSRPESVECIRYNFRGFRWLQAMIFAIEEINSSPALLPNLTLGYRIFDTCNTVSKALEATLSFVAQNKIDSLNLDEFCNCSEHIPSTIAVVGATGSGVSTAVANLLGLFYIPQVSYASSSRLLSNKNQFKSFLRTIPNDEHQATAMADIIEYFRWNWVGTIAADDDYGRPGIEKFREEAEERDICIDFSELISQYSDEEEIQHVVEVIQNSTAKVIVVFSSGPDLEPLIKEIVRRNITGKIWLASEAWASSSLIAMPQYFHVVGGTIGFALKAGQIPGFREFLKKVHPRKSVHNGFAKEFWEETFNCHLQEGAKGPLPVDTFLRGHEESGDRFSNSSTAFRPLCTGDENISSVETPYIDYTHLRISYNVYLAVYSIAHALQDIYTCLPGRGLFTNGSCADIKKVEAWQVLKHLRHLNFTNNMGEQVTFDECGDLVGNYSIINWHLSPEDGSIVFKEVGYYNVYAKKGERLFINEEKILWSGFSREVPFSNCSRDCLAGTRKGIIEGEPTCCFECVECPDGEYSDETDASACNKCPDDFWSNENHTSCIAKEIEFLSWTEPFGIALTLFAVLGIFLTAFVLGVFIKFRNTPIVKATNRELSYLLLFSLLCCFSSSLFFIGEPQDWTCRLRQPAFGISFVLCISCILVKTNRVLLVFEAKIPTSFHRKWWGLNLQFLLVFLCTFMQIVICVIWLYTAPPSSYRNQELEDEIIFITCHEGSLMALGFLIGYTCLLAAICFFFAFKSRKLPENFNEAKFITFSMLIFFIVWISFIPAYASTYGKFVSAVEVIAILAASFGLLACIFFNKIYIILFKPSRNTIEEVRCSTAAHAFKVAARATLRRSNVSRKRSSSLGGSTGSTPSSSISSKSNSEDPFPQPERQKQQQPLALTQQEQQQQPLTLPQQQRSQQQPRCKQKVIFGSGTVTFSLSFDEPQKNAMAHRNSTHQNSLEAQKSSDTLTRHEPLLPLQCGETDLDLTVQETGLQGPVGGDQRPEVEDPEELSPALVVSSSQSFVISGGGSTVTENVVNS
Summary of the method: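 Fluorescence-based intracellular Ca2+ mobilization, read on FLIPR, in human TT cells carrying endogenous calcium-sensing receptor. IC50 values are means of two experiments.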

[2] = biological target: T2, Extracellular calcium-sensing receptor (Rattus norvegicus, UniProt P48442); test: Inhibition of extracellular calcium-induced inositol triphosphate generation in rat MTC cells expressing calcium-sensing receptor; assay type: functional, cell-based
T2 sequence (P48442 whole entry): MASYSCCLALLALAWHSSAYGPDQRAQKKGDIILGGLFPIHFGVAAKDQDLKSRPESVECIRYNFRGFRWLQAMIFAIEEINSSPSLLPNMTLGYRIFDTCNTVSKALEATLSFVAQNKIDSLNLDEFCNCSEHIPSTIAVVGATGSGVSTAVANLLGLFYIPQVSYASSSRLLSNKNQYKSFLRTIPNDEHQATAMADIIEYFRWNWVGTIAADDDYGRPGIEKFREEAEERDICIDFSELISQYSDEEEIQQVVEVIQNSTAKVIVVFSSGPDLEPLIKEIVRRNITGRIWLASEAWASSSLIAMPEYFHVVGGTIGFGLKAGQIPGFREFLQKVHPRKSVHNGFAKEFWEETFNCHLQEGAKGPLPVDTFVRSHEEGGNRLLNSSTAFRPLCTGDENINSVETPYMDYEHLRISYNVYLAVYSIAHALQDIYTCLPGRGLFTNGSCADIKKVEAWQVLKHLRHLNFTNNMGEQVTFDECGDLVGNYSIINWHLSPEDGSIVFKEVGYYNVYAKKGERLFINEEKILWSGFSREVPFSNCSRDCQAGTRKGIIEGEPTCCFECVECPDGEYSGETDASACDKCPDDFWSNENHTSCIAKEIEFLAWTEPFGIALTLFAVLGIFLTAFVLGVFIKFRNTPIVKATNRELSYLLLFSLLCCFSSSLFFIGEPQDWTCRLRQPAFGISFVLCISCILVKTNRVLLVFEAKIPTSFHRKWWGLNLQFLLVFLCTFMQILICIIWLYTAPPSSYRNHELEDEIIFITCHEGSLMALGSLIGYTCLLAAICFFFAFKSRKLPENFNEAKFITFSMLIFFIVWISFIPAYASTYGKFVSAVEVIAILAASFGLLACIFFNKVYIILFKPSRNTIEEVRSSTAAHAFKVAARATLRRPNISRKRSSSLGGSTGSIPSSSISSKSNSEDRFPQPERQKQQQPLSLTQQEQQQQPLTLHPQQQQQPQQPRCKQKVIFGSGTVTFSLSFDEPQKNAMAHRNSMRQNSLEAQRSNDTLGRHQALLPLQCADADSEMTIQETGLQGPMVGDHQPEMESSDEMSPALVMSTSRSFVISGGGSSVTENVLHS

Row | SMILES | IC50 [1] [nM] | IC50 [2] [nM]
1 | CC(C)(Cc1ccc2ccccc2c1)NC[C@@H](O)COc1cccc(Cl)c1C#N | 50 | 530
2 | CC(C)(Cc1ccc2ccccc2c1)NC[C@@H](O)[C@H]1CCCN1Cc1ccccc1[N+](=O)[O-] | 160 | –
3 | CC(C)(Cc1ccc(F)cc1)NC[C@@H](O)COc1cccc(Cl)c1C#N | 600 | –
4 | CC(C)(Cc1ccc(F)cc1)NC[C@@H](O)CSc1cccc(Cl)c1Cl | 6180 | –
5 | CC(C)(Cc1ccc2ccccc2c1)NC[C@@H](O)[C@H]1CCCN1Cc1cccc(F)c1O | 140 | 2560
6 | CC(C)(Cc1ccc2ccccc2c1)NC[C@@H](O)[C@H]1CCCN1Cc1ccc([N+](=O)[O-])cc1 | 790 | –
7 | CC(C)(Cc1ccc2ccccc2c1)NC[C@@H](O)[C@H]1CCCN1Cc1ccc(C#N)cc1 | 250 | –
8 | CC(C)(Cc1ccc2ccccc2c1)NC[C@@H](O)[C@H]1CCCN1Cc1cccc(C#N)c1 | 190 | 2200
9 | CC(C)(Cc1ccc2ccccc2c1)NCCCOc1cccc(Cl)c1C#N | 880 | –
10 | CC(C)(Cc1cc2ccccc2s1)NC[C@H](O)COc1ccccc1C#N | 60 | –
11 | CC(C)(Cc1ccc2ccccc2c1)NC[C@H](O)[C@H]1CCCN1Cc1ccccc1C#N | 1270 | –
12 | CC(C)(Cc1csc2ccccc12)NC[C@@H](O)[C@H]1CCCN1Cc1cccc(C#N)c1 | 1000 | –
13 | CC(C)(Cc1ccccc1)NC[C@H](O)COc1ccccc1S(C)(=O)=O | 9430 | –
14 | CC(C)(Cc1ccc2ccccc2c1)NC[C@@H](O)[C@H]1CCCN1Cc1cccc(O)c1 | 1160 | –
15 | CC(C)(Cc1ccc2ccccc2c1)NC[C@H](O)COc1cccc(Cl)c1C#N | 50 | –
16 | CC(C)(Cc1cc2ccccc2s1)NC[C@@H](O)[C@H]1CCCN1Cc1cccc(C#N)c1 | 270 | –
17 | CC(C)(Cc1ccc2ccccc2c1)NC[C@@H](O)[C@H]1CCCN1Cc1ccccc1C#N | 340 | –
18 | COc1cccc(CN2CCC[C@@H]2[C@H](O)CNC(C)(C)Cc2ccc3ccccc3c2)c1O | 1560 | –
19 | N#Cc1c(Cl)cccc1OC[C@H](O)CNc1ccc2ccccc2c1 | 4600 | –
20 | CC(C)(Cc1ccc2ccccc2c1)NC[C@@H](O)[C@H]1CCCN1Cc1cccc(F)c1F | 360 | –
21 | CC(C)(Cc1ccc2ccccc2c1)NC[C@@H](O)[C@H]1CCCN1Cc1cccc(C(=O)O)c1 | 6840 | –

Row | SMILES | IC50 [1] [nM] | IC50 [2] [nM]
22 | CC(C)(Cc1ccc(F)cc1)NC[C@@H](O)COc1ccc(OC(F)(F)F)cc1 | 3300 | –
23 | CC(C)(Cc1ccc2ccccc2c1)NC[C@@H](O)[C@H]1CCCN1Cc1ccccc1O | 970 | –
24 | CC(C)(Cc1ccc2ccccc2c1)NC[C@@H](O)[C@H]1CCCN1Cc1cccc(F)c1 | 750 | –
25 | COc1ccc(CC(C)(C)NC[C@H](O)COc2cccc(OC)c2)cc1 | 1390 | –
26 | CC(C)(Cc1ccc2ccccc2c1)NC[C@@H](O)[C@H]1CCCN1Cc1cccc(Cl)c1C#N | 240 | –
27 | CC(C)(Cc1ccc2ccccc2c1)NC[C@@H](O)[C@H]1CCCN1Cc1cccc(Br)c1 | 1570 | –
28 | COc1cccc(CN2CCC[C@@H]2[C@H](O)CNC(C)(C)Cc2ccc3ccccc3c2)c1 | 1190 | –
29 | COc1ccc(CC(C)(C)NC[C@@H](O)[C@H]2CCCN2Cc2cccc(C#N)c2)cc1 | 2670 | –
30 | CN(C[C@@H](O)COc1cccc(Cl)c1C#N)C(C)(C)Cc1ccc2ccccc2c1 | 270 | –
31 | CC(C)(Cc1cc2ccccc2[nH]1)NC[C@H](O)COc1ccccc1C#N | 100 | –
32 | CC(C)(Cc1ccc2ccccc2c1)NC[C@@H](O)[C@H]1CCCN1Cc1cccc([N+](=O)[O-])c1O | 140 | –
33 | CC(C)(Cc1ccc2ccccc2c1)NC[C@@H](O)[C@H]1CCCN1Cc1cccc([N+](=O)[O-])c1 | 140 | –
34 | N#Cc1c(Cl)cccc1OC[C@H](O)CNCCc1ccc2ccccc2c1 | 3860 | –
35 | CC(C)(Cc1nc2ccccc2s1)NC[C@@H](O)[C@H]1CCCN1Cc1cccc(C#N)c1 | 1350 | –
36 | CC(C)(Cc1ccc2ccccc2c1)NC[C@@H](O)COc1ccccc1C#N | 30 | –
37 | CC(C)(Cc1nc2ccccc2[nH]1)NC[C@@H](O)[C@H]1CCCN1Cc1cccc(C#N)c1 | 2840 | –
38 | CC(C)(Cc1ccc2ccccc2c1)NC[C@@H](O)[C@H]1CCCN1C(=O)c1cccc(C#N)c1 | 8430 | –
39 | CC(C)(Cc1ccc2ccccc2c1)NC[C@@H](O)[C@H]1CCCN1Cc1cccc(-c2ccccc2)c1 | 2470 | –
40 | COc1ccc(CC(C)(C)NCC(O)COc2ccc(S(C)(=O)=O)c(C)c2)cc1 (centres undefined) | 11400 | –
41 | CC(C)(Cc1cc2ccccc2[nH]1)NC[C@@H](O)[C@H]1CCCN1Cc1cccc(C#N)c1 | 440 | –
